From ChEMBL document CHEMBL3808274, “Discovery and characterization of a novel series of N-phenylsulfonyl-1H-pyrrole picolinamides as positive allosteric modulators of the metabotropic glutamate receptor 4 (mGlu4)” (Bioorg Med Chem Lett, 2016)

What was measured:
[1] = molecular target: T1, Metabotropic glutamate receptor 4 (Homo sapiens, UniProt Q14833); test: Positive allosteric modulation of human mGlu4 receptor assessed as increase in glutamate-induced calcium mobilization; type: functional
Outline: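 Calcium mobilization assay in cells expressing human mGlu4; potentiation of the glutamate response measured; EC50 values are the average of n = 3.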

[2] = molecular target: T1, Metabotropic glutamate receptor 4; test: Positive allosteric modulation of human mGlu4 receptor assessed as increase in glutamate-induced calcium mobilization at 30 uM relative to PHCCC; type: functional
Outline: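 Calcium mobilization assay at human mGlu4; response amplitude with 30 µM test compound normalized to the standard PHCCC and expressed as %GluMax.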

[3] = tested on: Plasma; test: Fraction unbound in rat plasma by equilibrium dialysis method; type: ADME, cell-free
Outline: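 Protein binding in rat plasma measured by equilibrium dialysis; fraction unbound (Fu) reported.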

[4] = AUC in rat at 1 mg/kg, iv; type: ADME, organism-based; settings: in vivo
Outline: (§1)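 Rat IV dosing at 1 mg/kg; plasma PK parameters (clearance, half-life, MRT, Vss, AUC) derived from plasma concentration-time profile.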

[5] = Volume of distribution at steady state in rat at 1 mg/kg, iv; type: ADME, organism-based; settings: in vivo, read-out: Vdss; outline: as §1
[6] = Half life in rat at 1 mg/kg, iv; type: ADME, organism-based; settings: in vivo; outline: as §1
[7] = Plasma clearance in rat at 1 mg/kg, iv; type: ADME, organism-based; outline: as §1
[8] = Mean residence time in rat at 1 mg/kg, iv; type: ADME, organism-based; settings: in vivo; outline: as §1
[9] = Drug level in rat brain at 10 mg/kg, po coadministered with panirreversible P450 inhibitor ABT incubated for 1 hr; type: ADME, organism-based; settings: read-out: Drug uptake
Outline: (§2)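 Rats dosed orally at 10 mg/kg, with vehicle or co-dosed with the pan-irreversible P450 inhibitor 1-aminobenzotriazole (ABT); samples taken at 1 h from systemic plasma, hepatic portal vein plasma and brain. Brain:plasma and systemic:HPV ratios are calculated from these concentrations.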

[10] = Ratio of drug level in rat brain to plasma at 10 mg/kg, po incubated for 1 hr; type: ADME, organism-based; settings: read-out: BPR; outline: as §2
[11] = Drug level in rat brain at 10 mg/kg, po incubated for 1 hr; type: ADME, organism-based; settings: read-out: Drug uptake; outline: as §2
[12] = Ratio of systemic plasma concentration to hepatic portal vein plasma concentration in rat at 10 mg/kg, po coadministered with panirreversible P450 inhibitor ABT; type: ADME, organism-based; settings: in vivo; outline: as §2
[13] = Systemic plasma concentration in rat at 10 mg/kg, po coadministered with panirreversible P450 inhibitor ABT incubated for 1 hr; type: ADME, organism-based
Outline: (§3)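 Rats dosed orally at 10 mg/kg, either with vehicle or co-dosed with 1-aminobenzotriazole (ABT), a pan-irreversible cytochrome P450 inhibitor. At 1 h post-dose, systemic plasma, hepatic portal vein plasma and brain were sampled. Drug concentrations were measured in each matrix, and brain:plasma ratios were derived from these levels.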

[14] = Plasma concentration in rat hepatic portal vein at 10 mg/kg, po incubated for 1 hr; type: ADME, organism-based; outline: as §2
[15] = Plasma concentration in rat hepatic portal vein at 10 mg/kg, po coadministered with panirreversible P450 inhibitor ABT incubated for 1 hr; type: ADME, organism-based; outline: as §2
[16] = Ratio of drug level in rat brain to plasma at 10 mg/kg, po coadministered with panirreversible P450 inhibitor ABT incubated for 1 hr; type: ADME, organism-based; settings: read-out: BPR; outline: as §3
[17] = Ratio of systemic plasma concentration to hepatic portal vein plasma concentration in rat at 10 mg/kg, po; type: ADME, organism-based; settings: in vivo; outline: as §2
[18] = Systemic plasma concentration in rat at 10 mg/kg, po incubated for 1 hr; type: ADME, organism-based; outline: as §3

T1 sequence (Q14833 whole entry): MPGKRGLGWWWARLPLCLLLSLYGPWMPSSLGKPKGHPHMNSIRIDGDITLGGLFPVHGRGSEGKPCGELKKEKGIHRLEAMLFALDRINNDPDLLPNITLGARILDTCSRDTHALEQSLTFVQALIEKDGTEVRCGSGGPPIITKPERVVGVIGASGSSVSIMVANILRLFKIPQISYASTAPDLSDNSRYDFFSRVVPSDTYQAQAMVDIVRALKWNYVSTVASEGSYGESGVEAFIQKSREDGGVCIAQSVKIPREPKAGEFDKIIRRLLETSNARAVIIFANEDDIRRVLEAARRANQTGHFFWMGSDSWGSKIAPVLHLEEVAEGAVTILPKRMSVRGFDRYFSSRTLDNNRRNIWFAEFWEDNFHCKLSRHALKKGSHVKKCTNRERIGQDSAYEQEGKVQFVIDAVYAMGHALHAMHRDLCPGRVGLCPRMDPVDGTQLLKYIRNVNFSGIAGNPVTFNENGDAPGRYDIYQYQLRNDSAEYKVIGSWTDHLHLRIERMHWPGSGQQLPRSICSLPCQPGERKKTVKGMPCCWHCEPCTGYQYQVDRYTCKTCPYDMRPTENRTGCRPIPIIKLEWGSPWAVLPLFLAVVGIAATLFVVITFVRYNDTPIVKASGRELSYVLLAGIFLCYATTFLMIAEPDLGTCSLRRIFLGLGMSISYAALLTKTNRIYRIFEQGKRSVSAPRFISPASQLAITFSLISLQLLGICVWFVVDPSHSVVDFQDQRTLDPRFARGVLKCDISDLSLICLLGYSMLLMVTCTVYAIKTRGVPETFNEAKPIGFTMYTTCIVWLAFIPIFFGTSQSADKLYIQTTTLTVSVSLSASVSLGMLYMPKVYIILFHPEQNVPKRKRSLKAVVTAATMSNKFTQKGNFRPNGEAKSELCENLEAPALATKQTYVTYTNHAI

SMILES | EC50 [1] | %max [2] | also measured
O=C(Nc1ccn(S(=O)(=O)c2ccc(Cl)nc2)c1)c1ccccn1 | 440 nM | 72.9% | 
O=C(Nc1ccn(S(=O)(=O)Cc2ccccc2F)c1)c1ccccn1 | 251 nM | 117% | 
O=C(Nc1ccn(S(=O)(=O)Cc2ccc(F)cc2F)c1)c1ccccn1 | 190 nM | 109% | 
O=C(Nc1cnn(S(=O)(=O)c2ccc(C(F)(F)F)cc2)c1)c1ccccn1 | 242 nM | 35.3% | 
CCc1nc(NC(=O)c2ccccn2)sc1S(=O)(=O)Cc1ccc(Cl)cc1F | 217 nM | 120% | 
O=C(Nc1ccn(S(=O)(=O)Cc2ccccc2Cl)c1)c1ccccn1 | 174 nM | 119% | 
Cc1cccc(S(=O)(=O)n2ccc(NC(=O)c3ccccn3)c2)c1 | 104 nM | 84.8% | Fu [3]: 0.001
Cc1nc(NC(=O)c2ccccn2)sc1S(=O)(=O)Cc1ccccc1Cl | 448 nM | 94.8% | 
O=C(Nc1ccn(S(=O)(=O)c2ccc(C(F)(F)F)cc2)c1)c1ccccn1 | 739 nM | 35.6% | 
O=C(Nc1ccn(S(=O)(=O)C(F)c2ccccc2F)c1)c1ccccn1 (stereo not drawn) | 1020 nM | 71% | 
Cc1ccc(S(=O)(=O)n2ccc(NC(=O)c3ccccn3)c2)cc1C | 62 nM | 80.3% | AUC [4]: 448 ng·h/mL; Vd [5]: 5.5 L/kg; half-life [6]: 4.2 h; clearance [7]: 37.2 mL/min/kg; Fu [3]: 0.012; MRT [8]: 2.48 h
Cc1cc(S(=O)(=O)n2ccc(NC(=O)c3ccccn3)c2)ccc1F | 268 nM | 98.9% | 
Cc1cccc(CS(=O)(=O)n2ccc(NC(=O)c3ccccn3)c2)c1 | 4180 nM | 112% | 
O=C(Nc1ccn(S(=O)(=O)Cc2ccc(F)cc2Cl)c1)c1ccccn1 | 84 nM | 122% | 
CC(c1ccccc1)S(=O)(=O)n1ccc(NC(=O)c2ccccn2)c1 (stereo not drawn) | 2970 nM | 59.6% | 
O=C(Nc1ccn(S(=O)(=O)Cc2ccc(Cl)cc2)c1)c1ccccn1 | 398 nM | 140% | 

SMILES | EC50 [1] | %max [2] | also measured
O=C(Nc1ncc(S(=O)(=O)Cc2ccccc2Cl)s1)c1ccccn1 | 189 nM | 30.6% | 
Cc1cc(S(=O)(=O)n2ccc(NC(=O)c3ccccn3)c2)ccc1Cl | 163 nM | 72.2% | concentration at 1 h [9]: 176 ng/g; Kp at 1 h [10]: 1; concentration at 1 h [11]: 8.1 ng/g; AUC [4]: 192 ng·h/mL; Ratio [12]: 0.26; Vd [5]: 7.4 L/kg; concentration at 1 h [13]: 198 ng/mL; concentration at 1 h [14]: 731 ng/mL; half-life [6]: 2.78 h; concentration at 1 h [15]: 764 ng/mL; Kp at 1 h [16]: 1; Ratio [17]: < 0.01; clearance [7]: 86.8 mL/min/kg; Fu [3]: 0.004; concentration at 1 h [18]: 7.4 ng/mL; MRT [8]: 1.41 h
Cc1ccc(S(=O)(=O)n2cc(NC(=O)c3ccccn3)cn2)cc1C | 148 nM | 92.9% | Fu [3]: 0.005
O=C(Nc1ccn(S(=O)(=O)Cc2cccc(F)c2)c1)c1ccccn1 | 572 nM | 98.6% | 
O=C(Nc1ccn(S(=O)(=O)c2ccc(Cl)cn2)c1)c1ccccn1 | 344 nM | 83% | 
Cc1ccc(S(=O)(=O)n2ccc(NC(=O)c3ccccn3)c2)cc1 | 122 nM | 88.8% | Fu [3]: 0.009
Cc1nc(NC(=O)c2ccccn2)sc1S(=O)(=O)Cc1ccc(F)cc1F | 547 nM | 93.5% | 
O=C(Nc1ncc(S(=O)(=O)Cc2ccc(Cl)cc2F)s1)c1ccccn1 | 83 nM | 35.1% | 
O=C(Nc1ccn(S(=O)(=O)c2ccc(F)cc2)c1)c1ccccn1 | 740 nM | 78.8% | 
O=C(Nc1ccn(S(=O)(=O)C(F)(F)c2ccccc2F)c1)c1ccccn1 | > 30000 nM | 33.5% | 
O=C(Nc1ccn(S(=O)(=O)Cc2ccc(C(F)(F)F)cc2)c1)c1ccccn1 | 188 nM | 88.7% | 
CCc1nc(NC(=O)c2ccccn2)sc1S(=O)(=O)Cc1c(F)cccc1F | 150 nM | 109% | 
O=C(Nc1ccn(S(=O)(=O)c2ccc(Cl)cc2)c1)c1ccccn1 | 1240 nM | 103% | Fu [3]: 0.004
Cc1nc(NC(=O)c2ccccn2)sc1S(=O)(=O)Cc1ccc(Cl)cc1F | 4140 nM | 112% | 
Cc1nc(NC(=O)c2ccccn2)sc1S(=O)(=O)Cc1c(F)cccc1F | 295 nM | 99.3% | 
